Assay results taken from ChEMBL document CHEMBL3585335, “Isolation and Synthetic Diversification of Jadomycin 4-Amino-l-phenylalanine” (J Nat Prod, 2015).
Activity calls are given as the source filed them.

Assays:
[1] = test system: Escherichia coli; assay: Effect on Copper-mediated Escherichia coli pUC19 DNA cleavage at 100 uM by gel-electrophoresis analysis
[2] = test system: Escherichia coli; assay: Effect on Copper-mediated Escherichia coli pBR322 DNA cleavage at 100 uM by gel-electrophoresis analysis
[3] = test system: Escherichia coli; assay: Effect on photodynamic inactivation in Escherichia coli pUC19 DNA assessed as photo-mediated DNA cleavage at 10 to 100 uM by ethidium bromide gel-electrophoresis analysis
[4] = test system: CCRF-CEM; assay: Cytotoxicity against human CCRF-CEM cells assessed as cell growth at 1 x 10^-5 M; assay type: functional, cell-based
Method in brief: (§1)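 Run by the NCI Developmental Therapeutics Program (DTP) as its one-dose screen across the 60 human tumour cell line panel.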

[5] = test system: HL-60(TB); assay: Cytotoxicity against human HL-60(TB) cells assessed as cell growth at 1 x 10^-5 M; assay type: functional, cell-based
Method in brief: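 Run by the NCI Developmental Therapeutics Program (DTP) within its 60 human tumour cell line one-dose screen.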

[6] = test system: K562; assay: Cytotoxicity against human K562 cells assessed as cell growth at 1 x 10^-5 M; assay type: functional, cell-based; method in brief: as §1
[7] = test system: MOLT-4; assay: Cytotoxicity against human MOLT4 cells assessed as cell growth at 1 x 10^-5 M; assay type: functional, cell-based; method in brief: as §1
[8] = test system: SR; assay: Cytotoxicity against human SR cells assessed as cell growth at 1 x 10^-5 M; assay type: functional, cell-based; method in brief: as §1
[9] = test system: A549; assay: Cytotoxicity against human A549 cells assessed as cell growth at 1 x 10^-5 M; assay type: functional, cell-based; method in brief: as §1
[10] = test system: HOP-62; assay: Cytotoxicity against human HOP62 cells assessed as cell growth at 1 x 10^-5 M; assay type: functional, cell-based; method in brief: as §1
[11] = test system: HOP-92; assay: Cytotoxicity against human HOP92 cells assessed as cell growth at 1 x 10^-5 M; assay type: functional, cell-based; method in brief: as §1
[12] = test system: NCI-H226; assay: Cytotoxicity against human NCI-H226 cells assessed as cell growth at 1 x 10^-5 M; assay type: functional, cell-based; method in brief: as §1
[13] = test system: NCI-H23; assay: Cytotoxicity against human NCI-H23 cells assessed as cell growth at 1 x 10^-5 M; assay type: functional, cell-based; method in brief: as §1
[14] = test system: NCI-H322M; assay: Cytotoxicity against human NCI-H322M cells assessed as cell growth at 1 x 10^-5 M; assay type: functional, cell-based; method in brief: as §1
[15] = test system: NCI-H460; assay: Cytotoxicity against human NCI-H460 cells assessed as cell growth at 1 x 10^-5 M; assay type: functional, cell-based; method in brief: as §1
[16] = test system: NCI-H522; assay: Cytotoxicity against human NCI-H522 cells assessed as cell growth at 1 x 10^-5 M; assay type: functional, cell-based; method in brief: as §1
[17] = test system: COLO 205; assay: Cytotoxicity against human COLO205 cells assessed as cell growth at 1 x 10^-5 M; assay type: functional, cell-based; method in brief: as §1
[18] = test system: HCC 2998; assay: Cytotoxicity against human HCC2998 cells assessed as cell growth at 1 x 10^-5 M; assay type: functional, cell-based; method in brief: as §1
[19] = test system: HCT-116; assay: Cytotoxicity against human HCT116 cells assessed as cell growth at 1 x 10^-5 M; assay type: functional, cell-based; method in brief: as §1
[20] = test system: HCT-15; assay: Cytotoxicity against human HCT15 cells assessed as cell growth at 1 x 10^-5 M; assay type: functional, cell-based; method in brief: as §1
[21] = test system: HT-29; assay: Cytotoxicity against human HT-29 cells assessed as cell growth at 1 x 10^-5 M; assay type: functional, cell-based; method in brief: as §1
[22] = test system: KM12; assay: Cytotoxicity against human KM12 cells assessed as cell growth at 1 x 10^-5 M; assay type: functional, cell-based; method in brief: as §1
[23] = test system: SW-620; assay: Cytotoxicity against human SW620 cells assessed as cell growth at 1 x 10^-5 M; assay type: functional, cell-based
Method in brief: (§2)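 Tested by the NCI Developmental Therapeutics Program in its one-dose screen across the 60 human tumour cell line panel.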

[24] = test system: SF-268; assay: Cytotoxicity against human SF268 cells assessed as cell growth at 1 x 10^-5 M; assay type: functional, cell-based; method in brief: as §1
[25] = test system: SF-295; assay: Cytotoxicity against human SF295 cells assessed as cell growth at 1 x 10^-5 M; assay type: functional, cell-based; method in brief: as §1
[26] = test system: SF-539; assay: Cytotoxicity against human SF539 cells assessed as cell growth at 1 x 10^-5 M; assay type: functional, cell-based; method in brief: as §1
[27] = test system: SNB-19; assay: Cytotoxicity against human SNB19 cells assessed as cell growth at 1 x 10^-5 M; assay type: functional, cell-based; method in brief: as §1
[28] = test system: SNB-75; assay: Cytotoxicity against human SNB75 cells assessed as cell growth at 1 x 10^-5 M; assay type: functional, cell-based; method in brief: as §1
[29] = test system: U-251; assay: Cytotoxicity against human U251 cells assessed as cell growth at 1 x 10^-5 M; assay type: functional, cell-based; method in brief: as §2
[30] = test system: LOX IMVI; assay: Cytotoxicity against human LOXIMVI cells assessed as cell growth at 1 x 10^-5 M; assay type: functional, cell-based; method in brief: as §1
[31] = test system: Malme-3M; assay: Cytotoxicity against human MALME-3M cells assessed as cell growth at 1 x 10^-5 M; assay type: functional, cell-based; method in brief: as §1
[32] = test system: M14; assay: Cytotoxicity against human M14 cells assessed as cell growth at 1 x 10^-5 M; assay type: functional, cell-based; method in brief: as §1
[33] = test system: MDA-MB-435; assay: Cytotoxicity against human MDA-MB-435 cells assessed as cell growth at 1 x 10^-5 M; assay type: functional, cell-based; method in brief: as §1
[34] = test system: SK-MEL-2; assay: Cytotoxicity against human SK-MEL-2 cells assessed as cell growth at 1 x 10^-5 M; assay type: functional, cell-based; method in brief: as §1
[35] = test system: SK-MEL-28; assay: Cytotoxicity against human SK-MEL-28 cells assessed as cell growth at 1 x 10^-5 M; assay type: functional, cell-based; method in brief: as §1
[36] = test system: SK-MEL-5; assay: Cytotoxicity against human SK-MEL-5 cells assessed as cell growth at 1 x 10^-5 M; assay type: functional, cell-based; method in brief: as §1
[37] = test system: UACC-257; assay: Cytotoxicity against human UACC257 cells assessed as cell growth at 1 x 10^-5 M; assay type: functional, cell-based; method in brief: as §2
[38] = test system: UACC-62; assay: Cytotoxicity against human UACC62 cells assessed as cell growth at 1 x 10^-5 M; assay type: functional, cell-based; method in brief: as §2
[39] = test system: IGROV-1; assay: Cytotoxicity against human IGROV1 cells assessed as cell growth at 1 x 10^-5 M; assay type: functional, cell-based; method in brief: as §1
[40] = test system: OVCAR-3; assay: Cytotoxicity against human OVCAR3 cells assessed as cell growth at 1 x 10^-5 M; assay type: functional, cell-based; method in brief: as §1
[41] = test system: OVCAR-4; assay: Cytotoxicity against human OVCAR4 cells assessed as cell growth at 1 x 10^-5 M; assay type: functional, cell-based; method in brief: as §1
[42] = test system: OVCAR-5; assay: Cytotoxicity against human OVCAR5 cells assessed as cell growth at 1 x 10^-5 M; assay type: functional, cell-based; method in brief: as §1
[43] = test system: OVCAR-8; assay: Cytotoxicity against human OVCAR8 cells assessed as cell growth at 1 x 10^-5 M; assay type: functional, cell-based; method in brief: as §1
[44] = test system: NCI/ADR-RES; assay: Cytotoxicity against human NCI-ADR-RES cells assessed as cell growth at 1 x 10^-5 M; assay type: functional, cell-based; method in brief: as §1
[45] = test system: SK-OV-3; assay: Cytotoxicity against human SKOV3 cells assessed as cell growth at 1 x 10^-5 M; assay type: functional, cell-based; method in brief: as §1
[46] = test system: 786-0; assay: Cytotoxicity against human 786-0 cells assessed as cell growth at 1 x 10^-5 M; assay type: functional, cell-based; method in brief: as §1
[47] = test system: A498; assay: Cytotoxicity against human A498 cells assessed as cell growth at 1 x 10^-5 M; assay type: functional, cell-based; method in brief: as §1
[48] = test system: ACHN; assay: Cytotoxicity against human ACHN cells assessed as cell growth at 1 x 10^-5 M; assay type: functional, cell-based; method in brief: as §1
[49] = test system: CAKI-1; assay: Cytotoxicity against human Caki1 cells assessed as cell growth at 1 x 10^-5 M; assay type: functional, cell-based; method in brief: as §1
[50] = test system: RXF 393; assay: Cytotoxicity against human RXF393 cells assessed as cell growth at 1 x 10^-5 M; assay type: functional, cell-based; method in brief: as §1
[51] = test system: SN12C; assay: Cytotoxicity against human SN12C cells assessed as cell growth at 1 x 10^-5 M; assay type: functional, cell-based; method in brief: as §1
[52] = test system: TK-10; assay: Cytotoxicity against human TK10 cells assessed as cell growth at 1 x 10^-5 M; assay type: functional, cell-based; method in brief: as §2
[53] = test system: UO-31; assay: Cytotoxicity against human UO31 cells assessed as cell growth at 1 x 10^-5 M; assay type: functional, cell-based; method in brief: as §2
[54] = test system: PC-3; assay: Cytotoxicity against human PC3 cells assessed as cell growth at 1 x 10^-5 M; assay type: functional, cell-based; method in brief: as §1
[55] = test system: DU-145; assay: Cytotoxicity against human DU145 cells assessed as cell growth at 1 x 10^-5 M; assay type: functional, cell-based; method in brief: as §1
[56] = test system: MCF7; assay: Cytotoxicity against human MCF7 cells assessed as cell growth at 1 x 10^-5 M; assay type: functional, cell-based; method in brief: as §1
[57] = test system: MDA-MB-231; assay: Cytotoxicity against human MDA-MB-231 cells assessed as cell growth at 1 x 10^-5 M; assay type: functional, cell-based; method in brief: as §1
[58] = test system: Hs-578T; assay: Cytotoxicity against human Hs578T cells assessed as cell growth at 1 x 10^-5 M; assay type: functional, cell-based; method in brief: as §1
[59] = test system: BT-549; assay: Cytotoxicity against human BT549 cells assessed as cell growth at 1 x 10^-5 M; assay type: functional, cell-based; method in brief: as §1
[60] = test system: T47D; assay: Cytotoxicity against human T47D cells assessed as cell growth at 1 x 10^-5 M; assay type: functional, cell-based; method in brief: as §2
[61] = test system: MDA-MB-468; assay: Cytotoxicity against human MDA-MB-468 cells assessed as cell growth at 1 x 10^-5 M; assay type: functional, cell-based; method in brief: as §1

CCCCCCCCC(=O)Nc1ccc(C[C@H]2C(=O)OC3c4cc(C)cc(O)c4C4=C(C(=O)c5c(O[C@H]6C[C@@H](O)[C@@H](O)[C@H](C)O6)cccc5C4=O)N32)cc1 (stereo partly specified)
inactive: Activity [1] | Activity [2] | Activity [3] | growth inhibition (GI) [4] | growth inhibition (GI) [5] | growth inhibition (GI) [6] | growth inhibition (GI) [7] | growth inhibition (GI) [8] | growth inhibition (GI) [9] | growth inhibition (GI) [10] | growth inhibition (GI) [11] | growth inhibition (GI) [12] | growth inhibition (GI) [13] | growth inhibition (GI) [14] | growth inhibition (GI) [15] | growth inhibition (GI) [16] | growth inhibition (GI) [17] | growth inhibition (GI) [18] | growth inhibition (GI) [19] | growth inhibition (GI) [20] | growth inhibition (GI) [21] | growth inhibition (GI) [22] | growth inhibition (GI) [23] | growth inhibition (GI) [24] | growth inhibition (GI) [25] | growth inhibition (GI) [26] | growth inhibition (GI) [27] | growth inhibition (GI) [28] | growth inhibition (GI) [29] | growth inhibition (GI) [30] | growth inhibition (GI) [31] | growth inhibition (GI) [32] | growth inhibition (GI) [33] | growth inhibition (GI) [34] | growth inhibition (GI) [35] | growth inhibition (GI) [36] | growth inhibition (GI) [37] | growth inhibition (GI) [38] | growth inhibition (GI) [39] | growth inhibition (GI) [40] | growth inhibition (GI) [41] | growth inhibition (GI) [42] | growth inhibition (GI) [43] | growth inhibition (GI) [44] | growth inhibition (GI) [45] | growth inhibition (GI) [46] | growth inhibition (GI) [47] | growth inhibition (GI) [48] | growth inhibition (GI) [49] | growth inhibition (GI) [50] | growth inhibition (GI) [51] | growth inhibition (GI) [52] | growth inhibition (GI) [53] | growth inhibition (GI) [54] | growth inhibition (GI) [55] | growth inhibition (GI) [56] | growth inhibition (GI) [57] | growth inhibition (GI) [58] | growth inhibition (GI) [59] | growth inhibition (GI) [60] | growth inhibition (GI) [61]
